Key:
[1] = system: Japanese patients with acute myeloid leukemia; assay: Adverse events graded by CTCAE version 3.0; type: in vivo, human; settings: for Blood creatinine increased, all grades, patients / Decreased appetite, all grades, patients / Decreased appetite, grade 3, patients / Epistaxis, all grades, patients / Fatigue, all grades, patients / Febrile neutropenia, all grades, patients / Febrile neutropenia, grade 3, patients / Hyperuricemia, all grades, patients / Hypoalbuminemia, all grades, patients / Hypokalemia, all grades, patients / Hypokalemia, grade 3, patients / Infection, all grades, patients / Infection, grade 3, patients / Nausea, all grades, patients / Neutropenia, all grades, patients / Neutropenia, grade 4, patients / Pyrexia, all grades, patients / Sepsis, all grades, patients / Sepsis, grade 3, patients / Stomatitis, all grades, patients / Vomiting, all grades, patients / Rash, all grades, patients / Hypokalemia, grade 4, patients: irrespective of relationship
In short: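 Adults with relapsed/refractory or untreated AML unfit for standard induction, ECOG ≤2. Test compound given as a 2-h IV drip infusion on days 1 and 15 of 28-day cycles, at 350, 400 or 450 mg per administration. AEs from all cycles graded by CTCAE v3.0 and tabulated per dose cohort by MedDRA system organ class, preferred term and grade, with drug causality assigned. Safety cut-off 6 June 2014.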

[2] = system: Japanese patients with acute myeloid leukemia; assay: Electrocardiogram QTcF assessment; type: in vivo, human
[3] = system: more than 50 unrelated kinases; settings: more than 50 kinases tested; cited from earlier work
[4] = all cohorts (N = 19), all grades
[5] = all cohorts (N = 19), all treatment cycles

## CC[C@@H]1C(=O)N(C)c2cnc(Nc3ccc(C(=O)N[C@H]4CC[C@H](N5CCN(CC6CC6)CC5)CC4)cc3OC)nc2N1C(C)C [Volasertib]
[1]; 350 mg (n = 7)
  Blood creatinine increased, all grades, patients: 1 n
  Decreased appetite, all grades, patients: 5 n
  Decreased appetite, grade 3, patients: 1 n
  Epistaxis, all grades, patients: 1 n
  Fatigue, all grades, patients: 1 n
  Febrile neutropenia, all grades, patients: 5 n
  Febrile neutropenia, grade 3, patients: 5 n
  Hyperuricemia, all grades, patients: 3 n
  Hypoalbuminemia, all grades, patients: 2 n
  Hypokalemia, all grades, patients: 3 n
  Hypokalemia, grade 3, patients: 1 n
  Infection, all grades, patients: 2 n
  Infection, grade 3, patients: 2 n
  Nausea, all grades, patients: 1 n
  Neutropenia, all grades, patients: 1 n
  Neutropenia, grade 4, patients: 1 n
  Pyrexia, all grades, patients: 2 n
  Sepsis, all grades, patients: 2 n
  Sepsis, grade 3, patients: 2 n
  Stomatitis, all grades, patients: 2 n
  Vomiting, all grades, patients: 1 n
[1]; 350 mg cohort 1, neutropenia and thrombocytopenia
  Patients reporting grade 4 AE: one of seven patients
[1]; 400 mg (n = 4)
  Blood creatinine increased, all grades, patients: 2 n
  Decreased appetite, all grades, patients: 1 n
  Epistaxis, all grades, patients: 2 n
  Fatigue, all grades, patients: 3 n
  Febrile neutropenia, all grades, patients: 3 n
  Febrile neutropenia, grade 3, patients: 3 n
  Nausea, all grades, patients: 2 n
  Neutropenia, all grades, patients: 1 n
  Neutropenia, grade 4, patients: 1 n
  Rash, all grades, patients: 4 n
  Sepsis, all grades, patients: 1 n
  Sepsis, grade 3, patients: 1 n
  Stomatitis, all grades, patients: 1 n
  Vomiting, all grades, patients: 1 n
[1]; 400 mg cohort 2, neutropenia and thrombocytopenia
  Patients reporting grade 4 AE: two of four patients
[1]; 450 mg (n = 8)
  Decreased appetite, all grades, patients: 2 n
  Decreased appetite, grade 3, patients: 2 n
  Epistaxis, all grades, patients: 2 n
  Fatigue, all grades, patients: 1 n
  Febrile neutropenia, all grades, patients: 7 n
  Febrile neutropenia, grade 3, patients: 6 n
  Hypoalbuminemia, all grades, patients: 1 n
  Hypokalemia, all grades, patients: 2 n
  Hypokalemia, grade 4, patients: 1 n
  Infection, all grades, patients: 1 n
  Nausea, all grades, patients: 4 n
  Neutropenia, all grades, patients: 1 n
  Neutropenia, grade 4, patients: 1 n
  Pyrexia, all grades, patients: 2 n
  Rash, all grades, patients: 3 n
  Sepsis, all grades, patients: 2 n
  Sepsis, grade 3, patients: 2 n
  Stomatitis, all grades, patients: 2 n
  Vomiting, all grades, patients: 2 n
[1]; 450 mg cohort 3, neutropenia, hypokalemia and abnormal liver function test
  Patients reporting grade 4 AE: three of eight patients
[1]; Total (N = 19)
  Blood creatinine increased, all grades, patients: 3 n
  Decreased appetite, all grades, patients: 8 n
  Decreased appetite, grade 3, patients: 3 n
  Epistaxis, all grades, patients: 5 n
  Fatigue, all grades, patients: 5 n
  Febrile neutropenia, all grades, patients: 15 n
  Febrile neutropenia, grade 3, patients: 14 n
  Hyperuricemia, all grades, patients: 3 n
  Hypoalbuminemia, all grades, patients: 3 n
  Hypokalemia, all grades, patients: 5 n
  Hypokalemia, grade 3, patients: 1 n
  Hypokalemia, grade 4, patients: 1 n
  Infection, all grades, patients: 3 n
  Infection, grade 3, patients: 2 n
  Nausea, all grades, patients: 7 n
  Neutropenia, all grades, patients: 3 n
  Neutropenia, grade 4, patients: 3 n
  Pyrexia, all grades, patients: 4 n
  Rash, all grades, patients: 7 n
  Sepsis, all grades, patients: 5 n
  Sepsis, grade 3, patients: 5 n
  Stomatitis, all grades, patients: 5 n
  Vomiting, all grades, patients: 4 n
[1]; [4]
  Decreased appetite, frequency: 42.1%
  Epistaxis, frequency: 26.3%
  Fatigue, frequency: 26.3%
  Febrile neutropenia, frequency: 78.9%
  Hypokalemia, frequency: 26.3%
  Nausea, frequency: 36.8%
  Pyrexia, frequency: 21.1%
  Rash, frequency: 36.8%
  Sepsis, frequency: 26.3%
  Stomatitis, frequency: 26.3%
  Vomiting, frequency: 21.1%
[1]; [5]
  Patients reporting CTCAE of grade ≥3: 94.7%
  Patients reporting at least one AE irrespective of cause: 19 patients
  Patients reporting at least one drug-related AE: 19 patients
[2]; 450 mg cohort 3 only
  Patients with >60 ms QTcF increase at end of infusion versus prior to infusion: two patients
[2]; all cohorts
  QTcF intervals >500 ms: No QTcF intervals >500 ms were reported
[2]; all dose cohorts
  Time of maximum increase in mean QTcF interval after start of infusion: 2 h
[2]; any cohort, during treatment
  Clinically relevant abnormalities in cardiologic assessment: No patients in any cohort developed clinically relevant abnormalities
[2]; post-dosing, all dose cohorts
  Time by which mean QTcF returned to near baseline: ≤ 24 h
[3]
  Inhibition of unrelated kinases: does not inhibit

— PMC4714695 (Cancer Science, 2015)
